Where “and” joins values, the source holds several entries; their conditions need not be identical. Identical values can stand only once.
What was measured:
Type in all cases: cell-based
[1] = Inhibition of chymotrypsin-like activity of 20S proteasome in human DLD1 cells transfected with 4Ub-Luc gene using Succinyl-Leu-Leu-Val-Tyr-AMC as substrate after 6 hrs by spectrofluorometric analysis; details: dld-1
Procedure, shortened: (§1)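 DLD-1 4Ub-Luc cells seeded at 10⁴ cells/well, exposed to compound or solvent for 6 h, then 30 min in reaction buffer (30 mM Tris–HCl pH 7.5, 1 mM ATP). Chymotrypsin-like and PGPH activities read with specific fluorogenic substrates.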

DLD-1 [2] = assay: Inhibition of 20S proteasome in human DLD1 cells transfected with 4Ub-Luc gene assessed as bioluminescence induction factor at 0.5 uM after 8 hrs by luciferase reporter gene assay relative to epoxomicin
Procedure, shortened: (§2)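 Stably transfected DLD-1 cells expressing 4Ub-Luc reporter, cultured in MEM with 5% heat-inactivated serum. Seeded at 10⁴ cells/well and treated with compound or solvent for 8 h. Luciferase activity in lysates read by luminometer. Induction factor = signal of treated over untreated cells, normalised to epoxomicin at 10^-7 M run in parallel (set to 100). IF ≥10 counted active.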

DLD-1 [3] = assay: Inhibition of 20S proteasome in human DLD1 cells transfected with 4Ub-Luc gene assessed as bioluminescence induction factor at 1 uM after 8 hrs by luciferase reporter gene assay relative to epoxomicin; procedure, shortened: as §2
[4] = Inhibition of peptide-glutamyl-peptide-hydrolyzing activity of 20S proteasome in human DLD1 cells transfected with 4Ub-Luc gene using Z-Leu-Leu-Glu-AMC as substrate after 6 hrs by spectrofluorometric analysis; details: dld-1; procedure, shortened: as §1
DLD-1 [5] = assay: Inhibition of 20S proteasome activity in human DLD1 cells transfected with 4Ub-Luc gene assessed as bioluminescence induction factor at 10 uM after 8 hrs by luciferase reporter gene assay relative to epoxomicin; procedure, shortened: as §2
DLD-1 [6] = assay: Inhibition of 20S proteasome in human DLD1 cells transfected with 4Ub-Luc gene assessed as bioluminescence induction factor at 5 uM after 8 hrs by luciferase reporter gene assay relative to epoxomicin; procedure, shortened: as §2

Compound	IC50 [1] [µM]	IC50 [4] [µM]	fold change (FC) (DLD-1 [2])	fold change (FC) (DLD-1 [3])	fold change (FC) (DLD-1 [5])	fold change (FC) (DLD-1 [6])
C=C(C(=O)[C@H](OC(C)=O)[C@@H](C)[C@H]1[C@@H](OC(C)=O)C[C@@]2(C)[C@@H]3CC[C@H]4[C@H](C)/C(=N/OCc5ccccc5)C=C[C@@]45C[C@@]35CC[C@]12C)[C@@H](C)CO	10	11	–	0.8	5.6	12
C=C(C(=O)[C@H](OC(C)=O)[C@@H](C)[C@H]1[C@@H](OC(C)=O)C[C@@]2(C)[C@@H]3CC[C@H]4[C@H](C)C(=O)CC[C@@]45C[C@@]35CC[C@]12C)[C@@H](C)CO	17	13	–	0.9	48	45
C=C(C(=O)[C@H](OC(C)=O)[C@@H](C)[C@H]1[C@@H](OC(C)=O)C[C@@]2(C)[C@@H]3CC[C@H]4[C@H](C)/C(=N/O)C=C[C@@]45C[C@@]35CC[C@]12C)[C@@H](C)CO	–	–	1	1	–	103
C=C(C(=O)[C@H](O)[C@@H](C)[C@H]1[C@@H](OC(C)=O)C[C@@]2(C)[C@@H]3CC[C@H]4[C@H](C)C(=O)C=C[C@@]45C[C@@]35CC[C@]12C)[C@@H](C)COC(=O)N1CCN(C)CC1	–	–	15.4 and 12	69 and 70	1.5 and 1.4	7.1 and 4.5
C=C(C(=O)[C@H](OC(C)=O)[C@@H](C)[C@H]1[C@@H](OC(C)=O)C[C@@]2(C)[C@@H]3CC[C@H]4[C@H](C)C(=O)C=C[C@@]45C[C@@]35CC[C@]12C)[C@@H](C)COP(=O)(O)O	92	> 1000	–	0.9 and 1	46 and 51	3 and 4.4
C=C(C(=O)[C@H](OC(=O)CNC(=O)OC(C)(C)C)[C@@H](C)[C@H]1[C@@H](OC(C)=O)C[C@@]2(C)[C@@H]3CC[C@H]4[C@H](C)C(=O)C=C[C@@]45C[C@@]35CC[C@]12C)[C@@H](C)CO	–	–	2	14	5	36
C=C(C(=O)[C@H](OC(C)=O)[C@@H](C)[C@H]1[C@@H](OC(C)=O)C[C@@]2(C)[C@@H]3[C@H]4O[C@H]4[C@H]4[C@H](C)C(=O)C=C[C@@]45C[C@@]35CC[C@]12C)[C@@H](C)CO	48	60	–	2.8	15	72
COCC(C(=O)[C@H](O)[C@@H](C)[C@H]1[C@@H](OC(C)=O)C[C@@]2(C)[C@@H]3CC[C@H]4[C@H](C)C(=O)C=C[C@@]45C[C@@]35CC[C@]12C)[C@@H](C)CO (stereo partly specified)	–	–	0.9	1.1	2.6	1.2

Continued, in another order:

IC50 [1] [µM]	IC50 [4] [µM]	Compound	fold change (FC) (DLD-1 [2])	fold change (FC) (DLD-1 [3])	fold change (FC) (DLD-1 [5])	fold change (FC) (DLD-1 [6])
19	91	C=C(C(=O)[C@H](OC(C)=O)[C@@H](C)[C@H]1[C@@H](OC(C)=O)C[C@@]2(C)[C@@H]3CC[C@H]4[C@H](C)C(=O)C=C[C@@]45C[C@@]35CC[C@]12C)[C@@H](C)COP(=O)(OCC)OCC	3	43	2	16
> 1000	> 1000	CC(=O)O[C@H]1C[C@@]2(C)[C@@H]3CC[C@H]4[C@H](C)C(=O)C=C[C@@]45C[C@@]35CC[C@]2(C)[C@H]1[C@H](C)[C@@H](OC(C)=O)C(=O)C=C(C)C	–	1.1	44	34
> 1000	> 1000	C=C(C(=O)[C@H](O)[C@@H](C)[C@H]1[C@@H](OC(C)=O)C[C@@]2(C)[C@@H]3CC[C@H]4[C@H](C)C(=O)C=C[C@@]45C[C@@]35CC[C@]12C)[C@@H](C)COC(=O)CNC(=O)OC(C)(C)C	–	4.8	16	47
> 1000	> 1000	C=C(C(=O)[C@H](OC(C)=O)[C@@H](C)[C@H]1[C@@H](OC(C)=O)C[C@@]2(C)[C@@H]3CC[C@H]4[C@H](C)C(=O)C=C[C@@]45C[C@@]35CC[C@]12C)[C@@H](C)COC(=O)CCl	–	12	19	52
92	> 1000	C=C(C(=O)[C@H](OC(C)=O)[C@@H](C)[C@H]1[C@@H](OC(C)=O)C[C@@]2(C)[C@@H]3CC[C@H]4[C@H](C)C(=O)C=C[C@@]45C[C@@]35CC[C@]12C)[C@@H](C)COC(=O)CNC(=O)OC(C)(C)C	–	14	10	43

— ChEMBL document CHEMBL1938254, “Semisynthetic neoboutomellerone derivatives as ubiquitin-proteasome pathway inhibitors” (Bioorg Med Chem, 2012)
